# Measurements: PubChem BioAssay AID504383 (The Scripps Research Institute Molecular Screening Center, 2011)
# Hit rate of the full screen: of about 2,500 compounds, about 1,200 (48%) were called active. So high a share suggests a set chosen from earlier hits. The list shows a part of the results. Unmarked numbers belong to inactive results.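 How the source made its calls: active means mean activation above the low control average plus 3 SD, as set in the primary screen (cut at about 12% in these data); inactive means the rest.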
# Biological target: Troponin I, cardiac muscle (Homo sapiens) + Troponin T, cardiac muscle (Homo sapiens) + Troponin C, slow skeletal and cardiac muscles (Homo sapiens) (UniProt P19429+P45379+P63316)
# Assay: cardiac RTF calcium sensitivity activators, confirmation, biochemical, IANBD-TnC fluorescence, triplicate (AID 504383);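 further: 0% = DMSO at 0.472 mM calcium and 100% = DMSO at 2.9 mM calcium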
# Details: IANBD-labeled cardiac RTF, Ca2+ sensitivity fluorescence; at 7.2 µM; active compounds read high; scaled from EC20 to saturating calcium; tested at EC20 calcium, 0.472 mM
# In short: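 Material: labelled regulated thin filaments; Reagent: 0.472 mM calcium; Incubation: 15 min compound incubation with filaments at 25 °C; Detection: filament fluorescence intensity; Evaluation: fluorescence increase normalised to calcium controls; Benchmarks: low control EC20 calcium, high control EC100 calcium.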
row,SMILES,activation
1,O=C(c1ccccc1)c1ccncc1,5.78%
2,O=C(CCC1CCCN(C(=O)c2ccncc2)C1)NCc1ccc(F)c(F)c1 (stereo unspecified),3.6%
3,CCOCCn1c(CN2CCN(CC)CC2)nc2c1c(=O)n(C)c(=O)n2C,66% (active)
4,CC(C(=O)O)N1C(=O)/C(=C/c2cccn2C)SC1=S (stereo unspecified),23.1% (active)
5,c1ccc(CCC2=NCCn3cccc32)cc1,15.8% (active)
6,CSC(=NCc1ccco1)NC#N,5.56%
7,COc1cc(/C=C(\C#N)c2nc3ccccc3[nH]2)cc(OC)c1O,37.9% (active)
8,Cn1cccc1Cc1nnc(SCC(=O)Nc2ccc(F)cc2F)n1-c1ccc(F)cc1,7.53%
9,CN1CCc2c(sc(/N=C/c3ccco3)c2C(N)=O)C1,10.3%
10,CCOc1ccc(NC(=O)COC(=O)CCN2C(=O)C3CC=CCC3C2=O)cc1OCC (stereo unspecified),8.79%
11,CCOc1ccc(C2C(C#N)=C(N)SC(N)=C2C#N)cc1OCC,51.3% (active)
12,Cc1ncoc1C(=O)N1CCc2c([nH]c3ccccc23)C1C(C)(C)C (stereo unspecified),2.53%
13,O=C(NCc1cccc(F)c1)c1cccc2c1C(=O)c1ccc(N3CCCC3)cc1S2(=O)=O,8.28%
14,CCOc1ccc(NC(=O)C2CC(=O)N=C(N)S2)cc1 (stereo unspecified),4.04%
15,COc1ccccc1Nc1ncc(C(=O)N2CCC(C(N)=O)CC2)c2ccccc12,10.5%
16,O=C(/C=C/c1cccc(F)c1)Nc1cc(S(=O)(=O)N2CCOCC2)ccc1N1CCCC1,9.19%
17,CN(C)/C=C/C(=O)c1ccc(Br)s1,10.5%
18,CCN1C(=O)/C(=C/N2CCc3ccccc32)SC1=S,50% (active)
19,Cc1cn2c(N)c(C=C3C=C(Cl)C(=O)C(Cl)=C3)c(=O)nc2s1,17.6% (active)
20,COCCn1c(=NC(=O)/C=C/c2ccccc2)sc2cc(NC(C)=O)ccc21,19.9% (active)
21,CN(C)C=Nc1c(Br)cc(Br)c2nonc12,31.3% (active)
22,c1ccc2c(c1)CCCN2Cc1nnnn1CC1CCCO1 (stereo unspecified),7.11%
23,CCOC(=O)C1CCCN(C(=O)C2c3ccccc3Oc3ccccc32)C1 (stereo unspecified),-3.14%

row,SMILES,activation
1,COc1ccc(CCNC(=O)COC(=O)c2cc(=O)[nH]c3ccccc23)cc1,93% (active)
2,O=C(CSc1nc2ccccc2s1)c1cc2ccccc2o1,14.8% (active)
3,CCOc1ccc(-c2nc3scc(-c4cccs4)c3c(=O)[nH]2)cc1,54.4% (active)
4,O=C1c2ccsc2SCCN1Cc1ccc(F)cc1,27.7% (active)
5,N#C/C(=C\c1ccc(N2CCOCC2)o1)C(=O)NC1CCCCC1,28.9% (active)
6,CCOC(=O)C1C(=O)C=C(/C=C/c2ccc(N(C)C)cc2)CC1c1ccccc1 (stereo unspecified),5.48%
7,CC(=O)Nc1ccc(Nc2cc(N(C)C)c3nonc3c2[N+](=O)[O-])cc1,99.2% (active)
8,Oc1ccc2ccccc2c1C=NCc1cn2ccsc2n1,3.76%
9,CCOC(=O)c1cc(C#N)c(SCC(=O)c2cc(C#N)c(SC)nc2C)[nH]c1=O,15.6% (active)
10,COc1ccc(OC)c(/C=C2\N=C(c3ccccc3)OC2=O)c1,33.8% (active)
11,COCc1cc(=O)[nH]c2cc(NC(=O)C(C)(C)CCl)c(C)cc12,4.59%
12,O=C(O)CCCC(=O)Nc1ccc(C(=O)NCc2cccnc2)cc1,0.95%
13,O=C1S/C(=C/c2ccc(N3CCOCC3)o2)C(=O)N1Cc1ccc(F)cc1,54.8% (active)
14,CCN(C(=O)CSc1nnc(COc2ccccc2F)n1N)c1c(N)n(Cc2ccccc2)c(=O)[nH]c1=O,1020% (active)
15,CCOc1cc(/C=C(\C#N)c2nc(-c3cccs3)c(NC(C)=O)s2)ccc1O,0.64%
16,O=C(NCC1CC1)c1cccc2c1C(=O)c1ccc(N3CCCC3)cc1S2(=O)=O,183% (active)
17,CC1=Nc2ccccc2/C1=C/c1nc(-c2ccc(C)s2)oc1O,7.81%
18,CCc1ccc(Nc2n[n+](-c3ccccc3)c(-c3ccc(N(CC)CC)cc3)s2)cc1,5.32%
19,O=C(N/N=C/c1ccc2c(c1)OCO2)/C(=C/c1ccc2c(c1)OCO2)NC(=O)c1ccccc1,11.7% (active)
20,CCn1c(C)c(CCC(=O)O)c(=O)n2nc(-c3ccccc3OC)cc12,11.7% (active)
21,CCOC(=O)c1ccc(N2C(=O)C3C(C2=O)C(C(=O)c2ccc(Cl)cc2)N2CCCC32)cc1 (stereo unspecified),12.8% (active)
22,CCc1ccc(/C=C2\Oc3c(ccc(O)c3CN3CCN(C)CC3)C2=O)cc1,8.07%
23,COc1cc(/C=C2/SC(=S)N(Cc3ccccc3)C2=O)cc(Cl)c1O,5470% (active)
